Screening data (PubChem)
A selection follows.
Apaf-1 act: human Apaf-1 activation; Apaf-1 apoptosome caspase-3 activation, DEVD-Rh110 fluorescence; hits give low values; hit rate 0.31% among 330,000; activity change, negative = activation, % at 20 µM;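 active means activity change at or below -40% at 20 µM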
Target sequence (O14727 whole entry, looked up): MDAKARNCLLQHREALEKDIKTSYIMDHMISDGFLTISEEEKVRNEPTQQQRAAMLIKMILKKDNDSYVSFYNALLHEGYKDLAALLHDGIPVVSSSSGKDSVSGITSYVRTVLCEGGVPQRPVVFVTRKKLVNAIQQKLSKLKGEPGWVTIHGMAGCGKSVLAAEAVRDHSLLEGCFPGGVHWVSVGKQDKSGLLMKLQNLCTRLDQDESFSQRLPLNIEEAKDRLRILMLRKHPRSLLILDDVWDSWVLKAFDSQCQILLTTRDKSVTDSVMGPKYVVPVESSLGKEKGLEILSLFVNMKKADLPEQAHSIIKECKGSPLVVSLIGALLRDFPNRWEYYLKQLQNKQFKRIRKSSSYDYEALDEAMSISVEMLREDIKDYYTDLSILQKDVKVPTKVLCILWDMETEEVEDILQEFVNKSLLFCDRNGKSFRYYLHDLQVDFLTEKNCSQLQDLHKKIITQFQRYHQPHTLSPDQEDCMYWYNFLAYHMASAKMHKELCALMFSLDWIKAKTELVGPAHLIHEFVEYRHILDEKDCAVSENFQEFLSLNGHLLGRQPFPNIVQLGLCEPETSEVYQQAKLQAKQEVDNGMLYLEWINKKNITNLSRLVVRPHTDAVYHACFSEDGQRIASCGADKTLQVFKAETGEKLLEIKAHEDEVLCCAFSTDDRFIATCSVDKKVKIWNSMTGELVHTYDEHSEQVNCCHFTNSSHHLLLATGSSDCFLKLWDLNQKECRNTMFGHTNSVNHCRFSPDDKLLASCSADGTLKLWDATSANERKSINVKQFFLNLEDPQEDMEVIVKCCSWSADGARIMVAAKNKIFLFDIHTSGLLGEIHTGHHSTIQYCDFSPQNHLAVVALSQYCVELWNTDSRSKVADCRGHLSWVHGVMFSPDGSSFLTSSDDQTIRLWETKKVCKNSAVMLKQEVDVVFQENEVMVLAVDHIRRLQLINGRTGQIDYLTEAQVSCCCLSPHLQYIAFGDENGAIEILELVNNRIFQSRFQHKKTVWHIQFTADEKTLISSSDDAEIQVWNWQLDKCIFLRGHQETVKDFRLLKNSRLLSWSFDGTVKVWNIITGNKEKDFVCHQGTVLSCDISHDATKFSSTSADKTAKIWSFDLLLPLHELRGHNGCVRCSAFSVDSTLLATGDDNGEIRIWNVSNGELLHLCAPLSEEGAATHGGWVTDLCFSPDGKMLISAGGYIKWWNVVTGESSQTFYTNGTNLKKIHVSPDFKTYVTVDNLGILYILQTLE
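system = biochemical Apaf-1 apoptosome reconstitution | buffer or medium = 20 mM HEPES pH 7.5 with CHAPS, BSA | also added = dATP and cytochrome c as apoptosome triggers, (Z-DEVD)2-Rh110 substrate | incubation = 30 min compound preincubation and 50 min reaction, both room temperature | measured by = fluorescence, 540 nm emission, 480 nm excitation | read-out basis = Caspase-3 cleavage activity downstream of Apaf-1 activation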
An asterisk follows results filed as active.

SMILES	Apaf-1 act
CC1(C)CC(=O)c2c(-c3cccnc3)n[nH]c2C1	43.3
Nc1nnc2c(n1)CCCC2	82.8
C=C(C)C(=O)Nc1ccc2c(c1)OCCOCCOCCO2	-447.5*
CCN1CCCC1CNC(=O)C1CCN(Cc2nc(-c3cccc(Br)c3)oc2C)CC1 (stereo not drawn)	-89.5*
Clc1ccc(SCCOCCN2CCOCC2)cc1	-53.5*
Cn1c(CCN2CCCCC2)nc2cc(NC(=O)COc3ccccc3)ccc21	52.6
O=S(=O)(c1cccc2cccnc12)N1CCCCC1	-43.7*
CN(C)CCCNS(=O)(=O)c1ccc(N2CCC(c3ccc(Cl)cc3)=N2)cc1	73.4
CN1N=C(C(C)(C)C)CC1=O	41.1
COCCn1c(SCC(=O)NNC(=O)c2cc(Cl)ccc2OC)nnc1-c1ccncc1	48.7
c1cc2c3c(cccc3c1)C(N1CCCCC1)=N2	90.9
c1coc(-c2nc(-c3ccco3)c(-c3ccco3)nc2-c2ccco2)c1	63.4
CCOC(=O)N1CCc2c(sc3c2C(=O)NC(c2ccccc2)N3)C1 (stereo not drawn)	81.1
Cc1ccc(C)c(NC(=O)/C(C#N)=C/c2ccc(Sc3nncn3C)c([N+](=O)[O-])c2)c1	-217.2*
CC1=CC(C)(C)N2C(=O)C(=Nc3ccc(O)cc3)c3cccc1c32	90.2
NC1=NC[C@H](Cc2ccccc2)N1CCCCC1CCCCC1	66.9
O=C(CCS(=O)(=O)c1ccc(Br)cc1)Nc1cc(F)ccc1F	-129.1*
Cc1[nH]n(-c2ccc([N+](=O)[O-])cc2)c(=O)c1/C=N/N1CCOCC1	44.5
CN(C)CCCN(C(=O)c1ccc(S(=O)(=O)N2CCc3ccccc3C2)cc1)c1nc2ccc(F)cc2s1	70.3
COc1cccc(C(c2c(C)[nH]n(-c3ccccc3)c2=O)c2c(C)[nH]n(-c3ccccc3)c2=O)c1O	94.4
C=CCN1C=C2C(=O)C(C)(OC(=O)CCC(=O)OC)C(=O)C(Br)=C2C=C1c1ccc(OC)cc1 (stereo not drawn)	67.2
Cc1c(CCC(C)C)c(=O)n2c([nH]c3ccccc32)c1C#N	59.6
O=C(O)c1ccc(N2C(=O)/C(=C/c3ccc(-c4ccc([N+](=O)[O-])cc4)o3)C=C2c2ccccc2)cc1	51.7
C=C(C)C(=O)Nc1cccc(C2=NOC3(C2)C[C@H](C(N)=O)N(C(=O)CC#N)C3)c1 (stereo partly drawn)	-166.0*
Cc1ccc(S(=O)(=O)N(C)C)cc1NC(=O)c1ccccc1SCC(=O)N1CCCC1	41.5
SMILES	Apaf-1 act
COc1ccc(C2=NN(c3ccccc3)C(=O)/C2=C\c2ccc(O)c(OC)c2)cc1	89.9
C=C(C)C(=O)Nc1cccc(C2=NOC3(C2)C[C@H](C(N)=O)N(C(=O)CC)C3)c1 (stereo partly drawn)	-270.6*
COC(=O)CCC(=O)OC1(C)C(=O)C2=CN(CC(C)C)C(c3ccc(OC)cc3)=CC2=C(Br)C1=O (stereo not drawn)	52.0
CN1CCc2cccc3c2[C@H]1Cc1ccc(O)c(O)c1-3	42.2
COc1ccc(NC(=O)[C@@H](NC(=O)N2C[C@H]3C[C@@H](C2)c2cccc(=O)n2C3)C(C)C)cc1OC	61.7
CCC[C@@H](CN1CCC[C@H]1CN1C(N)=NC[C@H]1CC(C)C)N1C[C@@H]([C@H](C)CC)N(CCCC2CCCC2)C1=N	53.2
O=C(O)c1ccc(NC2=C(n3nnc4ccccc43)C(=O)c3ccccc3C2=O)cc1	73.1
Cc1ccc(C(C[N+](=O)[O-])c2c(C)[nH]n(-c3ccccc3)c2=O)cc1 (stereo not drawn)	93.4
COc1ccc(C2(c3ccc(OC)cc3)NC(=O)N(CC(=O)Nc3ccc(N4CCOCC4)cc3)C2=O)cc1	40.9
CN(C)c1cccc2c1c(NC(=O)Nc1ccccc1)nn2C	82.4
CCC[C@@H](CN1CCC[C@H]1CN1C(N)=NC[C@@H]1Cc1ccccc1)N1C[C@@H](Cc2ccccc2)N(CCCC2CCCC2)C1=N	70.1
O=C(CCS(=O)(=O)c1ccc(Br)cc1)NCc1ccc(F)cc1	-99.1*
COC(=O)CCC(=O)OC1(C)C(=O)C2=CN(C3CCCC3)C(c3ccc(OC)cc3)=CC2=C(Br)C1=O (stereo not drawn)	64.1
c1ccc2c(NCCCN3CCOCC3)c3ccccc3nc2c1	-62.7*
COc1ccc(/C=N/NC(=O)CCn2cnc(-c3ccccc3)c2-c2ccccc2)cc1	54.4
CC(=O)c1ccc2c(c1)C1C=CCC1C(c1ccncc1)N2 (stereo not drawn)	59.6
CCN1CCN(c2cc(N3CCN(C(=O)c4ccco4)CC3)c3c4c(onc24)-c2ccccc2C3=O)CC1	41.8
Cc1onc(-c2ccccc2Cl)c1C(=O)N[C@@H]1C(=O)N2[C@@H]1SC(C)(C)[C@@H]2C(=O)O	-1.6
COc1ccc(CN(C)C(=O)c2ccc(OCC(=O)Nc3cccc(C(F)(F)F)c3)c(OC)c2)c(OC)c1	44.9
Oc1c(Br)cc(Br)cc1C=Nc1ccc2[nH]ncc2c1	83.8
Nc1ccc(N(CCO)CCO)cc1	84.2
CN(C=[N+](C)C)c1cccc2c1C(=O)c1ccccc1C2=O	43.0
COc1ccc(C[C@H]2CN3C(=NC[C@H]3Cc3ccccc3)N2CCNC(=O)c2ccc(C)c(Br)c2)cc1	42.9
C#CCOCCOCCOCCNc1nc(N2CCN(C(=O)CCCCCCCCCCNC(=O)[C@H](CCCCN)n3cc(CCO)nn3)CC2)nc(N2CCN(C(=O)CCCCCCCCCCNC(=O)[C@H](CCCCN)n3cc(CCO)nn3)CC2)n1	64.0
COc1ccc(C2/C(=C(/O)c3ccc4c(c3)CC(C)O4)C(=O)C(=O)N2CCCn2ccnc2)cc1 (stereo not drawn)	41.6
SMILES	Apaf-1 act
COc1ccc2[nH]c3c(=O)n(/N=C/c4ccc(OC)c(CN5CCCC5)c4)c(C)nc3c2c1	43.1
CCn1cc(CN2CCC(n3nccc3NC(=O)c3cccc(F)c3)CC2)cn1	-301.6*
CCOC(=O)c1[nH]c2ccc(Br)cc2c1NC(=O)CCN1CCCC(C)C1 (stereo not drawn)	97.3
COc1ccc2noc3c2c1C(=O)c1ccccc1-3	77.7
CCOC(=O)c1c(C)n(-c2ccc(C)cc2)c2c(C(C(C)=O)C(=O)O)c(Br)c(O)c(O)c12 (stereo not drawn)	49.6
Cc1cccc(NC(=O)CC2Nc3cccc4cccc(c34)NC2=O)c1 (stereo not drawn)	70.6
O=C(Nc1ccnn1C1CCN(C/C=C/c2ccccc2)CC1)c1ccccc1Cl	-61.3*
CCCCCc1cc(=O)oc2c(C(CCN3CCCC3)c3cc(OC)c(OC)c(OC)c3)c(OC)cc(OC)c12 (stereo not drawn)	49.7
CCOC(=O)c1ccc(N2CSC3=C(C#N)C(c4cccs4)CC(=O)N3C2)cc1 (stereo not drawn)	54.7
COc1ccc(C2(c3ccc(OC)cc3)NC(=O)N(CC(=O)N(C)C)C2=O)cc1	-130.8*
CC/C(=C(/CC)c1ccc(O)cc1)c1ccc(O)cc1	-151.0*
O=C1C=C(Nc2cccc3cccnc23)c2ccccc2C1=O	47.3
CC1=NN(c2ccccc2)C(=O)/C1=C/c1ccc(-c2ccc(C)c(C(=O)O)c2)o1	68.2
COc1ccccc1N1CCN(C(=O)C(C)CS(=O)(=O)c2ccc3c(c2)NC(=O)CS3)CC1 (stereo not drawn)	-427.8*
C#CCOCCOCCOCCNc1nc(N2CCN(C(=O)[C@H]([C@@H](C)CC)n3cc([C@@H](N)Cc4ccc(O)cc4)nn3)CC2)nc(N2CCN(C(=O)[C@H](Cc3cc4ccccc4[nH]3)n3cc([C@@H](N)C(C)CC)nn3)CC2)n1 (stereo partly drawn)	49.1
NC(N)=N/N=C/c1c(Cl)cccc1Cl	1.1
CC(=O)c1cccc(N(CC(=O)Nc2ccccc2C(=O)N2CCCC2)S(C)(=O)=O)c1	-322.7*
Fc1ccccc1NC(=S)Nc1cccc2cnccc12	97.4
CN(CCO)c1nc(N)c2c(N)nc3c(c2c1C#N)CC(=O)N3C1CCCC1	98.3
CC(=O)Nc1cc(OC(C)=O)c2nonc2c1OC(C)=O	97.9
O=C1CCNc2cc3ccccc3cc21	62.1
